Published values collected from several papers.
Compare with care: the assays were run in different laboratories.
Medium: plasma

| SMILES | host | route | dose | notes | AUC(0-t) |
| --- | --- | --- | --- | --- | --- |
| CCc1nc(C(N)=O)c(Nc2ccc(N3CCC(N4CCN(C)CC4)CC3)c(OC)c2)nc1NC1CCOCC1 | male Sprague-Dawley rat | oral | 10 mg/kg | – | 9290 ng·h/mL |
| CCc1cc(OC)c2nccc(N3CCc4c(cc(Cn5ccnc5)cc4-c4cn(C)nc4C(F)(F)F)C3=O)c2c1 | male Sprague-Dawley rat | oral | 50 mg/kg | – | 10300 ng·h/mL |
| C[C@H](Nc1ncnc2[nH]cnc12)c1cc2cccc(Cl)c2c(=O)n1-c1ccccc1 | male Wistar rat | oral | 25 mg/kg | single dose | 9340 ng·h/mL |
| CCc1cc(C(=O)NC)c2nccc(N3CCc4c(cc(Cn5ccnc5)cc4-c4cn(C)nc4C(F)(F)F)C3=O)c2c1 | male Sprague-Dawley rat | intravenous | 3 mg/kg | – | 1270 ng·h/mL |
| N#Cc1ccc(Nc2nc(N)cc(Oc3c(F)cc(-c4ccc(C#N)cc4)cc3F)n2)cc1 | Sprague-Dawley rat | oral | 5 mg/kg | – | 74 ng·h/mL |
| C#Cc1cccc(Nc2ncnc3cc(OCCOC)c(OCCOC)cc23)c1 | male Sprague-Dawley rat | oral | 12 mg/kg | single dose | 9250 ng·h/mL |
| CNC(=O)c1c(C)oc2cc(Oc3ncnc4cc(OC)c(OC)cc34)ccc12 | Sprague-Dawley rat | oral | 1 mg/kg | single dose | 6270 ng·h/mL |
| CCOC(=O)[C@@]12C[C@@H]1[C@@H](n1ccc3c(NC)nc(C#Cc4ccc(Cl)s4)nc31)[C@H](O)[C@@H]2O | male Sprague-Dawley rat | oral | 3 mg/kg | – | 170 ng·h/mL |
| O=C(Nc1cc(F)c(F)c(F)c1)c1ccc(F)c(S(=O)(=O)NCc2cccc(B(O)O)c2)c1 | male Sprague-Dawley rat | oral | 20 mg/kg | – | 34.3 ng·h/mL |
| Cc1c(-c2ccccc2)cccc1N1C(=O)c2cc(CN[C@H](C(=O)O)C(C)O)c(OCc3cccc(C#N)c3)cc2C1=O (some centres unmarked) | Sprague-Dawley rat | intravenous | 5 mg/kg | – | 3240 ng·h/mL |
| C=CC(=O)N1CC2CC(n3nc(-c4ccc(C(=O)Nc5ccccn5)cc4)c4c(N)ncnc43)CC2C1 (centres unmarked) | male Wistar rat | oral | 30 mg/kg | – | 4720 ng·h/mL |
| Cc1nc(-c2cnc(NC(C)C)n(C)c2=O)ccc1Oc1ccnc(-c2cnn(C)c2)c1 | male Sprague-Dawley rat | oral | 10 mg/kg | – | 164000 ng·h/mL |
| COc1nc(-c2cc(C)c(N[C@@H](C)c3cc(F)cc(F)c3)nn2)ccc1-n1cnc(C)c1 | male Sprague-Dawley rat | oral | 5 mg/kg | single dose | 31900 ng·h/mL |
| COc1ccc2c(Cc3ccccc3F)c3n(c(=O)c2c1OC)CCc1cc2c(cc1-3)OCO2 | rat | oral | 5 mg/kg | – | 3470 ng·h/mL |
